Measurements reported in ChEMBL document CHEMBL6134765, “Rapid identification of novel indolylarylsulfone derivatives as potent HIV-1 NNRTIs via miniaturized CuAAC click-chemistry-based combinatorial libraries” (RSC Med Chem, 2025).

Tests used:
[1] = target: Human immunodeficiency virus type 1 reverse transcriptase (Human immunodeficiency virus 1) (UniProt Q72547); assay: Inhibition of recombinant HIV-1 reverse transcriptase at 0.66 mM incubated for 1 hr by ELISA relative to control
Summary of the method: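 Each library compound was tested directly as the crude click mixture (diluted in DMSO to 2 mM per well) against HIV-1 RT at 0.66 mM, using an ELISA-based RT kit following the kit protocol. Blank controls held DMSO, TBTA, CuSO4·5H2O and sodium ascorbate. Inhibition is expressed as a percentage.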

[2] = test system: Human immunodeficiency virus 1; assay: Antiviral activity against wild-type HIV-1 IIIB infected in human MT4 cells incubated for 5 days by spectrophometry based MTT assay; format: functional, organism-based; settings: Human immunodeficiency virus 1, IIIB, MT4, 120 h
Summary of the method: (§1)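 MTT protection assay in MT-4 cells infected with HIV-1 IIIB or HIV-2 ROD. EC50 is the compound concentration giving 50% protection of the cultures against virus-induced cytotoxicity.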

[3] = test system: Human immunodeficiency virus 2; assay: Antiviral activity against HIV-2 ROD infected in human MT4 cells incubated for 5 days by spectrophotometry based MTT assay; format: functional, organism-based; settings: Human immunodeficiency virus 2, ROD, MT4, 120 h; summary of the method: as §1
[4] = Cytotoxicity against human MT4 cells assessed as reduction in cell viability incubated for 5 days by MTT assay; format: toxicity, cell-based; settings: time 5 day
Summary of the method: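 Mock-infected MT-4 cultures were read by MTT for cell viability. CC50 is the concentration that reduces viability by 50%.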

[5] = Selectivity index, ratio of CC50 for cytotoxicity against human MT4 cells to EC50 for antiviral activity against wild-type HIV-1 IIIB infected in human MT4 cells; format: toxicity, cell-based; settings: read-out: Ratio CC50/EC50
Summary of the method: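 Selectivity index is calculated as CC50 (mock-infected MT-4, MTT) divided by EC50 (HIV-1 IIIB protection of MT-4, MTT).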

[6] = test system: Human immunodeficiency virus 1; assay: Antiviral activity against HIV-1 harboring L100I mutant infected in human MT4 cells assessed as inhibition of virus induced cytotoxicity incubated for 5 days by spectrophometry based MTT assay; format: functional, organism-based; settings: Human immunodeficiency virus 1, MT4, 120 h
Summary of the method: (§2)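 MT-4 cells (from Dr. N. Yamamoto, Yamaguchi University) infected with single-mutant (L100I, K103N, Y181C, Y188L, E138K) or double-mutant (F227L/V106A; RES056 = K103N/Y181C) HIV-1 strains. Protection against virus-induced cytotoxicity was read by the MTT method. EC50 is the concentration giving 50% protection of the cell cultures.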

[7] = test system: Human immunodeficiency virus 1; assay: Antiviral activity against HIV-1 harboring K103N mutant infected in human MT4 cells assessed as inhibition of virus induced cytotoxicity incubated for 5 days by spectrophometry based MTT assay; format: functional, organism-based; settings: Human immunodeficiency virus 1, MT4, 120 h; summary of the method: as §2
[8] = test system: Human immunodeficiency virus 1; assay: Antiviral activity against HIV-1 harboring Y181C mutant infected in human MT4 cells assessed as inhibition of virus induced cytotoxicity incubated for 5 days by spectrophometry based MTT assay; format: functional, organism-based; settings: Human immunodeficiency virus 1, MT4, 120 h; summary of the method: as §2
[9] = test system: Human immunodeficiency virus 1; assay: Antiviral activity against HIV-1 harboring Y188L mutant infected in human MT4 cells assessed as inhibition of virus induced cytotoxicity incubated for 5 days by spectrophometry based MTT assay; format: functional, organism-based; settings: Human immunodeficiency virus 1, MT4, 120 h; summary of the method: as §2
[10] = test system: Human immunodeficiency virus 1; assay: Antiviral activity against HIV-1 harboring E138K mutant infected in human MT4 cells assessed as inhibition of virus induced cytotoxicity incubated for 5 days by spectrophometry based MTT assay; format: functional, organism-based; settings: Human immunodeficiency virus 1, MT4, 120 h; summary of the method: as §2
[11] = test system: Human immunodeficiency virus 1; assay: Antiviral activity against HIV-1 harboring F227L/V106A double mutant infected in human MT4 cells assessed as inhibition of virus induced cytotoxicity incubated for 5 days by spectrophometry based MTT assay; format: functional, organism-based; settings: Human immunodeficiency virus 1, MT4, 120 h; summary of the method: as §2
[12] = test system: Human immunodeficiency virus 1; assay: Antiviral activity against HIV-1 harboring RES056 mutant infected in human MT4 cells assessed as inhibition of virus induced cytotoxicity incubated for 5 days by spectrophometry based MTT assay; format: functional, organism-based; settings: Human immunodeficiency virus 1, MT4, 120 h; summary of the method: as §2

For `Cc1cc(C)cc(S(=O)(=O)c2c(C(=O)NCc3cn(CSc4ccccc4)nn3)[nH]c3ccc(Cl)cc23)c1`, which inhibition [1] is on record?
The inhibition was > 85%.

What about the EC50 [2] of the same compound?
Its EC50 is 40 nM.

What about the EC50 [3] of the same compound?
The EC50 was > 221 µM.

What about the CC50 at 120 h [4] of the same compound?
The CC50 at 120 h was > 221 µM.

And the selectivity ratio [5]?
The selectivity ratio was > 5510.

And the EC50 [6]?
The EC50 was 150 nM.

And the EC50 [7]?
The EC50 was 240 nM.

And the EC50 [8]?
Its EC50 is 670 nM.

And the EC50 [9]?
The EC50 was 15.8 µM.

What about the EC50 [10] of the same compound?
Its EC50 is 180 nM.

What about the EC50 [11] of the same compound?
The EC50 was 810 nM.

And the EC50 [12]?
The EC50 was > 221 µM.

Which inhibition [1] does the source give for `Cc1cc(C)cc(S(=O)(=O)c2c(C(=O)NCc3cn(Cc4ccc(S(N)(=O)=O)cc4)nn3)[nH]c3ccc(Cl)cc23)c1` here?
Its inhibition is < 85%.

With `Cc1cc(C)cc(S(=O)(=O)c2c(C(=O)NCc3cn(CC(=O)Nc4ccc(S(C)(=O)=O)cc4)nn3)[nH]c3ccc(Cl)cc23)c1` as the compound, how does the inhibition [1] read?
Its inhibition is < 85%.

Which inhibition [1] does the source give for `Cc1cc(C)cc(S(=O)(=O)c2c(C(=O)NCc3cn(Cc4ccccc4Cl)nn3)[nH]c3ccc(Cl)cc23)c1` here?
The inhibition was < 85%.

With `COC(=O)CCCn1cc(CNC(=O)c2[nH]c3ccc(Cl)cc3c2S(=O)(=O)c2cc(C)cc(C)c2)nn1` as the compound, how does the inhibition [1] read?
The inhibition was > 85%.

What about the EC50 [2] of the same compound?
Its EC50 is 35 nM.

And the EC50 [3]?
Its EC50 is > 206 µM.

What about the CC50 at 120 h [4] of the same compound?
The CC50 at 120 h was 206 µM.

And the selectivity ratio [5]?
Its selectivity ratio is 5810.

What about the EC50 [6] of the same compound?
The EC50 was 270 nM.

What about the EC50 [7] of the same compound?
The EC50 was 510 nM.

And the EC50 [8]?
The EC50 was 580 nM.

What about the EC50 [9] of the same compound?
Its EC50 is 9.04 µM.

What about the EC50 [10] of the same compound?
Its EC50 is 50 nM.

And the EC50 [11]?
The EC50 was 1660 nM.

What about the EC50 [12] of the same compound?
The EC50 was > 206 µM.

With `Cc1cc(C)cc(S(=O)(=O)c2c(C(=O)NCc3cn(CCc4ccsc4)nn3)[nH]c3ccc(Cl)cc23)c1` as the compound, how does the inhibition [1] read?
The inhibition was < 85%.

With `Cc1cc(C)cc(S(=O)(=O)c2c(C(=O)NCc3cn(Cc4ccc5ccccc5c4)nn3)[nH]c3ccc(Cl)cc23)c1` as the compound, how does the inhibition [1] read?
Its inhibition is < 85%.

For `Cc1cc(C)cc(S(=O)(=O)c2c(C(=O)NCc3cn(Cc4ccccc4C#N)nn3)[nH]c3ccc(Cl)cc23)c1`, which inhibition [1] is on record?
The inhibition was < 85%.

For `Cc1cn([C@H]2C[C@H](N=[N+]=[N-])[C@@H](CO)O2)c(=O)[nH]c1=O` [ZIDOVUDINE], which EC50 [2] is on record?
Its EC50 is 19 nM.

And the CC50 at 120 h [4]?
Its CC50 at 120 h is > 7.48 µM.

What about the selectivity ratio [5] of the same compound?
Its selectivity ratio is > 397.

What about the EC50 [11] of the same compound?
Its EC50 is 9 nM.

What about the EC50 [12] of the same compound?
Its EC50 is 0.002 µM.

With `Cc1cc(C)cc(S(=O)(=O)c2c(C(=O)NCc3cn(-c4ccc5c(c4)OCO5)nn3)[nH]c3ccc(Cl)cc23)c1` as the compound, how does the inhibition [1] read?
The inhibition was < 85%.

Which inhibition [1] does the source give for `COc1ccccc1Cn1cc(CNC(=O)c2[nH]c3ccc(Cl)cc3c2S(=O)(=O)c2cc(C)cc(C)c2)nn1` here?
Its inhibition is < 85%.

For `Cc1ccnc2c1NC(=O)c1cccnc1N2C1CC1` [NEVIRAPINE], which CC50 at 120 h [4] is on record?
Its CC50 at 120 h is > 15 µM.

And the selectivity ratio [5]?
The selectivity ratio was > 92.

And the EC50 [9]?
Its EC50 is ≥ 7.7 µM.

And the EC50 [11]?
Its EC50 is ≥ 5410 nM.

What about the EC50 [12] of the same compound?
Its EC50 is > 15 µM.

For `Cc1cccc(Cn2cc(CNC(=O)c3[nH]c4ccc(Cl)cc4c3S(=O)(=O)c3cc(C)cc(C)c3)nn2)c1`, which inhibition [1] is on record?
The inhibition was < 85%.

With `Cc1cc(C)cc(S(=O)(=O)c2c(C(=O)NCc3cn(Cc4ccc(C(N)=O)cc4)nn3)[nH]c3ccc(Cl)cc23)c1` as the compound, how does the inhibition [1] read?
The inhibition was < 85%.

For `Cc1cc(C)cc(S(=O)(=O)c2c(C(=O)NCc3cn(CCN4C(=O)c5ccccc5C4=O)nn3)[nH]c3ccc(Cl)cc23)c1`, which inhibition [1] is on record?
The inhibition was < 85%.

With `Cc1ccc(Cn2cc(CNC(=O)c3[nH]c4ccc(Cl)cc4c3S(=O)(=O)c3cc(C)cc(C)c3)nn2)cc1` as the compound, how does the inhibition [1] read?
The inhibition was < 85%.

For `Cc1cc(C)cc(S(=O)(=O)c2c(C(=O)NCc3cn(-c4cc5ccccc5s4)nn3)[nH]c3ccc(Cl)cc23)c1`, which inhibition [1] is on record?
The inhibition was < 85%.

With `Cc1cc(C)cc(S(=O)(=O)c2c(C(=O)NCc3cn(CC(=O)N4CCOCC4)nn3)[nH]c3ccc(Cl)cc23)c1` as the compound, how does the inhibition [1] read?
Its inhibition is < 85%.

For `Cc1cc(C)cc(S(=O)(=O)c2c(C(=O)NCc3cn([C@H]4C[C@H](n5cc(C)c(=O)[nH]c5=O)O[C@@H]4CO)nn3)[nH]c3ccc(Cl)cc23)c1` (single isomer, unassigned), which inhibition [1] is on record?
Its inhibition is < 85%.

For `COc1cccc(Cn2cc(CNC(=O)c3[nH]c4ccc(Cl)cc4c3S(=O)(=O)c3cc(C)cc(C)c3)nn2)c1`, which inhibition [1] is on record?
The inhibition was < 85%.
